In data set [1] the test system is RS4-11. The data set can be described thus: Antitumor activity against human RS4:11 cells xenografted in SCID mouse assessed as induction of apoptosis by measuring PARP cleavage at 1 to 5 mg/kg, iv administered as single dose and measured at 1 to 24 hrs post dose by Western blot analysis. Format: functional, organism-based. The method, boiled down:
(§1)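 SCID mice bearing subcutaneous RS4;11 tumors were given a single intravenous dose of 1 or 5 mg/kg. Tumors were harvested at 1, 6 and 24 h, two mice per time point. Tissue was ground in liquid nitrogen and lysed in CST buffer with protease inhibitors. 20 µg lysate per lane was probed for BRD2, BRD3, BRD4, c-Myc and cleaved PARP, with GAPDH as loading control.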

In data set [2] the test system is Mus musculus. Briefly: In vivo Protac activity at cereblon/cullin/BET in tumor of human RS4:11 cells xenografted in SCID mouse assessed as reduction in cMyc protein expression at 1 to 5 mg/kg, iv administered as single dose and measured at 1 to 24 hrs post dose by Western blot analysis. Format: functional, organism-based. The gist of the method: as §1
Data set [3] addresses T1, Protein cereblon/Bromodomain-containing protein 2/Cullin-4A (Homo sapiens) (UniProt P25440+Q96SW2+Q13619). Briefly: Protac activity at cereblon/cullin 4A/BRD2 in human RS4:11 cells assessed as BRD2 degradation at 0.5 nM after 3 hrs in presence of neddylation inhibitor MLN4924 by Western blot analysis. Format: cell-based. The gist of the method: (§2)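 RS4;11 cells were pre-treated for 2 h with DMSO, lenalidomide (10 μM), MLN4924 (1 μM) or MG-132 (20 μM). The degrader was then added at 0.5 nM for 3 h. Lysates were immunoblotted for BRD2, BRD3 and BRD4, with GAPDH as loading control.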

Data set [4] concerns the target Protein cereblon/Eukaryotic peptide chain release factor GTP-binding subunit ERF3A/Cullin-4A (Homo sapiens) (UniProt Q96SW2+Q13619+P15170). Briefly: Induction of Cereblon/Cullin 4A-mediated-GSPT1 degradation in human MV4-11 cells at 0.01 to 10 nM after 3 hrs by Western blot analysis. Format: cell-based.
For data set [5], the target named is T2, Protein cereblon/Bromodomain-containing protein 4/Cullin-4A (Homo sapiens) (UniProt O60885+Q96SW2+Q13619). Briefly: Protac activity at cereblon/cullin 4A/BRD4 in human RS4:11 cells assessed as BRD4 degradation at 0.5 nM after 3 hrs in presence of lenalidomide by Western blot analysis. Format: cell-based. The method, boiled down: as §2
Data set [6] is described as follows: Drug uptake in kidney of SCID mouse xenografted with human RS4:11 cells at 5 mg/kg, iv measured at 6 hrs by LC-MS/MS analysis. Format: ADME, organism-based. The note with it: in vivo, BLD = below limit of detection. The method, boiled down: (§3)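 Female SCID mice with RS4;11 tumors received a single 5 mg/kg intravenous dose in 20% PCP/80% PBS. Plasma (heparin) and tissues were taken at 1, 3 and 6 h, one mouse per time point in duplicate. Plasma was precipitated with acetonitrile containing internal standard. Tissues were homogenized 5:1 in 20% acetonitrile. Quantified by LC-MS/MS against spiked plasma standards (2–2000 ng/mL); values in ng/ml or ng/g.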

Data set [7] in a line: Drug uptake in liver of SCID mouse xenografted with human RS4:11 cells at 5 mg/kg, iv measured at 6 hrs by LC-MS/MS analysis. It counts as ADME, organism-based. The note with it: in vivo, BLD = below limit of detection. The method, boiled down:
as §3

The target of data set [8] is T2, Protein cereblon/Bromodomain-containing protein 4/Cullin-4A (Homo sapiens). The data set can be described thus: Protac activity at cereblon/cullin 4A/BRD4 in human RS4:11 cells assessed as BRD4 degradation at 0.5 nM after 3 hrs by Western blot analysis. Format: cell-based.
For another data set, the system named is MV4-11. The data set can be described thus: Induction of apoptosis in human MV4-11 cells at 1 nM after 24 hrs by Annexin V/propidium iodine-double staining-based flow cytometry relative to control. It counts as functional. The method, boiled down: (§4)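 Leukemia cells were treated for 24 h or 48 h at the indicated concentrations. They were then collected, washed in cold PBS and stained with Annexin V and propidium iodide. Apoptotic fraction was measured by flow cytometry.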

Data set [9] concerns the target T2, Protein cereblon/Bromodomain-containing protein 4/Cullin-4A (Homo sapiens). Briefly: Protac activity at cereblon/cullin 4A/BRD4 in human MV4-11 cells assessed as BRD4 degradation at 10 pM after 3 hrs by Western blot analysis. It counts as cell-based.
Data set [10] concerns the target T1, Protein cereblon/Bromodomain-containing protein 2/Cullin-4A (Homo sapiens). Briefly: Protac activity at cereblon/cullin 4A/BRD2 in human RS4:11 cells assessed as BRD2 degradation at 0.5 nM after 3 hrs in presence of proteasome inhibitor MG132 by Western blot analysis. It counts as cell-based. The method, boiled down: as §2
The subject of data set [11] is RS4-11. The data set can be described thus: Induction of apoptosis in human RS4:11 cells at 0.1 nM after 48 hrs by Annexin V/propidium iodine-double staining-based flow cytometry relative to control. It counts as functional. The gist of the method: as §4
Data set [12] deals with T3, Protein cereblon/Bromodomain-containing protein 3/Cullin-4A (Homo sapiens) (UniProt Q15059+Q96SW2+Q13619). The data set can be described thus: Protac activity at cereblon/cullin 4A/BRD3 in human RS4:11 cells assessed as BRD3 degradation at 0.5 nM after 3 hrs in presence of neddylation inhibitor MLN4924 by Western blot analysis. It counts as cell-based. The method, boiled down: as §2

A short description of data set [13]: Drug uptake in intestine of SCID mouse xenografted with human RS4:11 cells at 5 mg/kg, iv measured at 6 hrs by LC-MS/MS analysis. The following applies: in vivo, BLD = below limit of detection. It counts as ADME, organism-based. The method, boiled down:
as §3

Data set [14] has as its target T3, Protein cereblon/Bromodomain-containing protein 3/Cullin-4A (Homo sapiens). The data set can be described thus: Protac activity at cereblon/cullin 4A/BRD3 in human RS4:11 cells assessed as BRD3 degradation at 0.5 nM after 3 hrs in presence of proteasome inhibitor MG132 by Western blot analysis. Format: cell-based. The gist of the method:
as §2

Data set [15] concerns RS4-11. The data set can be described thus: Antitumor activity against human RS4:11 cells xenografted in SCID mouse assessed tumor growth inhibition at 5 mg/kg, iv administered weekly. It counts as functional, organism-based. The gist of the method:
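RS4;11 xenografts: 5×10^6 cells in 50% Matrigel injected subcutaneously on the dorsal side of SCID mice, one tumor per mouse. Randomized to treatment or vehicle at ~100 mm3. Intravenous dosing on several schedules, including 3 times per week for 3 weeks and weekly. Volume = L × W2/2; body weight tracked.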

Data set [16] concerns RS4-11. The data set can be described thus: Induction of apoptosis in human RS4:11 cells at 0.3 to 10 nM after 24 hrs by Annexin V/propidium iodine-double staining-based flow cytometry relative to control. It counts as functional. The gist of the method:
as §4

Data set [17] deals with MOLM-13. The data set can be described thus: Induction of apoptosis in human MOLM13 cells at 1 nM after 24 hrs by Annexin V/propidium iodine-double staining-based flow cytometry relative to control. It counts as functional. The method, boiled down: as §4
Data set [18] in a line: Drug uptake in lungs of SCID mouse xenografted with human RS4:11 cells at 5 mg/kg, iv measured at 6 hrs by LC-MS/MS analysis. It counts as ADME, organism-based, Lung. The note with it: in vivo, BLD = below limit of detection. The gist of the method:
as §3

Data set [19] relates to MOLM-13. The data set can be described thus: Growth inhibition of human MOLM13 cells after 96 hrs by CCK8 assay. Format: functional, cell-based. The note with it: MOLM-13, 96 h.
Data set [20] has as its system Mus musculus. The data set can be described thus: In vivo Protac activity at cereblon/cullin/BRD4 in tumor of human RS4:11 cells xenografted in SCID mouse assessed as reduction in BRD4 protein expression at 1 to 5 mg/kg, iv administered as single dose and measured at 1 to 6 hrs post dose by Western blot analysis. It counts as functional, organism-based. The gist of the method:
as §1

A short description of data set [21]: Toxicity in SCID mouse xenografted with human RS4:11 cells assessed weight loss at 1 to 5 mg/kg, iv administered 3 times per week for 3 weeks. Format: organism-based. The following applies: in vivo, 504 h. The method, boiled down:
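SCID mice received a subcutaneous dorsal implant of 5×10^6 RS4;11 cells in 50% Matrigel, one tumor per mouse. Mice were randomized at ~100 mm3 into treatment or vehicle groups. Doses were 1, 2.5 or 5 mg/kg three times weekly for 3 weeks, with body weight and signs of toxicity monitored.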

Data set [22] deals with T3, Protein cereblon/Bromodomain-containing protein 3/Cullin-4A (Homo sapiens). Briefly: Protac activity at cereblon/cullin 4A/BRD3 in human RS4:11 cells assessed as BRD3 degradation at 10 pM after 3 hrs by Western blot analysis. It counts as cell-based.

Active and inactive are the calls of the source. The calls are words filed in the database; no cut-off is given here.

T3 sequence (Q13619 whole entry, looked up): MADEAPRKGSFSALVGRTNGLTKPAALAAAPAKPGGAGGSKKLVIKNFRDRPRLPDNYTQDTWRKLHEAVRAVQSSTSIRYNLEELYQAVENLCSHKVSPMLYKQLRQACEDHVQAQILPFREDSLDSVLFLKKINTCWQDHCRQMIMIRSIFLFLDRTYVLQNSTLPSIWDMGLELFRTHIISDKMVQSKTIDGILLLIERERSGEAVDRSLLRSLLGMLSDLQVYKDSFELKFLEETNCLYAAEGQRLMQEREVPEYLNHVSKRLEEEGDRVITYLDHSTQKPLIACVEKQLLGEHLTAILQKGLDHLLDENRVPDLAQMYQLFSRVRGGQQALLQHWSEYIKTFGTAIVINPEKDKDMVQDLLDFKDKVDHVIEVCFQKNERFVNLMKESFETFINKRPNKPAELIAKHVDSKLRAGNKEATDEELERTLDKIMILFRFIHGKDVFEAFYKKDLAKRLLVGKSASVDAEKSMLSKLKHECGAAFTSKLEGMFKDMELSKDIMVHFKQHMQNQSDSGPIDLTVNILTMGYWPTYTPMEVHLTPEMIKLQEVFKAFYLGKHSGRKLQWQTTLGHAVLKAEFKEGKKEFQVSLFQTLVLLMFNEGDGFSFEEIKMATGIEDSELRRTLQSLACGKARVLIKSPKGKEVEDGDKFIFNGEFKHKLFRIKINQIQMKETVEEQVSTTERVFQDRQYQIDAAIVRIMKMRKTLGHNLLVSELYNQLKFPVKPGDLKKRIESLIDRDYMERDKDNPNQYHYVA
T3 sequence (Q15059 whole entry, looked up): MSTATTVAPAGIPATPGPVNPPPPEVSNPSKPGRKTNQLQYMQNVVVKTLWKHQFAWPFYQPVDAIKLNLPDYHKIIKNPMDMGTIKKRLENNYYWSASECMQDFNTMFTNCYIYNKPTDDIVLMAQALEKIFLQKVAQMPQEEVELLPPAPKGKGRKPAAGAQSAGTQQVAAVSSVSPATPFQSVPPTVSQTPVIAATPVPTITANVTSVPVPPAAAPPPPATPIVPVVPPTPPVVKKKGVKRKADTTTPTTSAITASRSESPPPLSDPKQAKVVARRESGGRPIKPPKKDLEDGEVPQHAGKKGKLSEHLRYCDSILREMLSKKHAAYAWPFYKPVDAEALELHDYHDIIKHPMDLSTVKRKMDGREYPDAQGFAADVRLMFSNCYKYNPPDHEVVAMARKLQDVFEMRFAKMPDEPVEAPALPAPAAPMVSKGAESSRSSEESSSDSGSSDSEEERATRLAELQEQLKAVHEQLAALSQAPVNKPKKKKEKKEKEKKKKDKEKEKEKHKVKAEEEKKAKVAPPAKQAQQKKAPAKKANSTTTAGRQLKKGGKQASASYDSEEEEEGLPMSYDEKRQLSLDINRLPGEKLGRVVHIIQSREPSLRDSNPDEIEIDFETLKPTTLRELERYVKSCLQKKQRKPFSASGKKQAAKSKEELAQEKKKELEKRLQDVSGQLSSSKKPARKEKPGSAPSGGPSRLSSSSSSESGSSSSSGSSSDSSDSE
T3 sequence (Q96SW2 whole entry, looked up): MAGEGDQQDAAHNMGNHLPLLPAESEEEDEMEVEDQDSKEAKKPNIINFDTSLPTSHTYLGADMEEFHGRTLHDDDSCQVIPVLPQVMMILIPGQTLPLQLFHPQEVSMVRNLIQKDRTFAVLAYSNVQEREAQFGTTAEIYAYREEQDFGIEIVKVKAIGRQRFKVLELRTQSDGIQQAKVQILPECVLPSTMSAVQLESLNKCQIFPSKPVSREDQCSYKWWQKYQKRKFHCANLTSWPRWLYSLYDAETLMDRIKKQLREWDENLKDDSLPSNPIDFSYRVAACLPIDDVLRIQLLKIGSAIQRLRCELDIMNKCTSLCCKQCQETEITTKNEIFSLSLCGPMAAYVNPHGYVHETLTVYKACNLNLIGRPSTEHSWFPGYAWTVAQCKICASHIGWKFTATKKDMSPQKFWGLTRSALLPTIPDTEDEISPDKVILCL
T1 sequence (P25440 whole entry, looked up): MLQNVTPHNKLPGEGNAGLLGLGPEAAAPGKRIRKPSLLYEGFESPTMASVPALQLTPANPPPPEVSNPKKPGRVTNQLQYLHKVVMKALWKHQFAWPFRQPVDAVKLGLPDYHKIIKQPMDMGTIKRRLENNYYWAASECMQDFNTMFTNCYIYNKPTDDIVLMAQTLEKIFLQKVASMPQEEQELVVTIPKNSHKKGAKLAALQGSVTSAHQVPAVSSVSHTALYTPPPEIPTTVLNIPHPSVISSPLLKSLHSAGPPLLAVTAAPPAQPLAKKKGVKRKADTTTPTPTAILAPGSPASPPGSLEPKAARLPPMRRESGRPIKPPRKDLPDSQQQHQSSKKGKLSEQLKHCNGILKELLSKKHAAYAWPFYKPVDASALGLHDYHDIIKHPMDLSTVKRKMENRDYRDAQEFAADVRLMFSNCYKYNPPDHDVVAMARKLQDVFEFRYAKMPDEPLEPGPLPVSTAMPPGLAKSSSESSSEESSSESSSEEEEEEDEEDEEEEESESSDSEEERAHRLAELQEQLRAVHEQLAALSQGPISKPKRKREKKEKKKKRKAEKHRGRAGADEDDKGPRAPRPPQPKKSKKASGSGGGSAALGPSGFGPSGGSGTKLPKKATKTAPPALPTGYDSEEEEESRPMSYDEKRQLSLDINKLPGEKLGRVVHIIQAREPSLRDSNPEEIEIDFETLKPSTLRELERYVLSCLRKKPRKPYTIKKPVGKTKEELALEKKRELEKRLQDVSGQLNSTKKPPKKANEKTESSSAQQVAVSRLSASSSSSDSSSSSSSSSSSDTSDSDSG
T1 sequence (Q13619 whole entry, looked up): as the sequence (Q13619 whole entry, looked up) above
T1 sequence (Q96SW2 whole entry, looked up): as the sequence (Q96SW2 whole entry, looked up) above
Protein cereblon/Eukaryotic peptide chain release factor GTP-binding subunit ERF3A/Cullin-4A (Homo sapiens), sequence (P15170 whole entry, looked up): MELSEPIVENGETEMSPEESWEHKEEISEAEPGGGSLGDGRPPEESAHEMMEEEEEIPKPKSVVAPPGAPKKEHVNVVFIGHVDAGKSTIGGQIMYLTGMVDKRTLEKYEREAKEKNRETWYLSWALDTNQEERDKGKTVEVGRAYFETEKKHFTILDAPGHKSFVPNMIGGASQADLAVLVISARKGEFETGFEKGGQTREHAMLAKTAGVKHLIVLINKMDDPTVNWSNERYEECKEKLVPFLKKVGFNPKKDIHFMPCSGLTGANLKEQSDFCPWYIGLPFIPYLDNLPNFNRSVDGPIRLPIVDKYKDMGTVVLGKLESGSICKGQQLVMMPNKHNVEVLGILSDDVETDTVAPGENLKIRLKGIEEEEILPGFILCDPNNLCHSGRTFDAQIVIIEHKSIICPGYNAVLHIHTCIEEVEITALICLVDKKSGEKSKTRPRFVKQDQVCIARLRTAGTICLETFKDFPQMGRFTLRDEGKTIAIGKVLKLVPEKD
Protein cereblon/Eukaryotic peptide chain release factor GTP-binding subunit ERF3A/Cullin-4A (Homo sapiens), sequence (Q13619 whole entry, looked up): as the sequence (Q13619 whole entry, looked up) above
Protein cereblon/Eukaryotic peptide chain release factor GTP-binding subunit ERF3A/Cullin-4A (Homo sapiens), sequence (Q96SW2 whole entry, looked up): as the sequence (Q96SW2 whole entry, looked up) above

As to `Cc1nnc2n1Cc1sc(C#Cc3cnn(CCCC#Cc4cccc5c4CN(C4CCC(=O)NC4=O)C5=O)c3)c(Cc3ccccc3)c1OC2` (stereo not drawn), the outcome (in the data set with RS4-11 [1]; in the data set with Mus musculus [2]; in data set [8]; in data set [9]; in the data set on Mus musculus [20]; in [22]) was Active. In addition, the outcome in data set [3], in data set [4], in data set [5], in data set [10], in data set [12] and in data set [14] was inactive. Further, the Drug uptake result in data set [6], in [7], in [13] and in [18] was “Bld” each time. Further, the Activity is recorded as over 60% with MV4-11; over 40% in the data set with RS4-11 [11]; 15 - 30% in the data set with RS4-11 [16]; over 60% in the data set with MOLM-13 [17]; “Non-Toxic” in [21]. For the same compound, the TGI entry in the data set with RS4-11 [15] is “Active”. In addition, half-maximal inhibition in the data set with MOLM-13 [19] (IC50) required 62 pM.

The values above are taken from ChEMBL document CHEMBL4382197, “Discovery of QCA570 as an Exceptionally Potent and Efficacious Proteolysis Targeting Chimera (PROTAC) Degrader of the Bromodomain and Extra-Terminal (BET) Proteins Capable of Inducing Complete and Durable Tumor Regression” (J Med Chem, 2018).
